Legend:
[1] = melting temperature; fluorescence melt of hairpins on a sequencing array, two-state fit, raised by 9.35 °C to match UV melts; conditions: sodium 0.088 M
Summary of the method: (§1)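 Melting temperature and folding enthalpy were derived from bootstrapped two-state fits. The fitted temperatures were raised by 9.35 °C to agree with UV melts, and four replicates were combined by inverse variance. The underlying data were Cy3 fluorescence images of library hairpins, with annealed Cy3 and quencher oligos, on a sequenced MiSeq flow cell in 50 mM Na-HEPES pH 8.0, 25 mM NaCl, taken in 2.5 °C steps up to 60 °C, normalised to pre-quench Cy3 and to control constructs.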

[2] = folding enthalpy; higher = less favourable; fluorescence melt of hairpins on a sequencing array, two-state fit; conditions: sodium 0.088 M
Summary of the method: as §1

| Sequence | Tm [1] | folding enthalpy [2] |
| --- | --- | --- |
| CTATTGAAAAATAG (((((....))))) | 23.4 °C | -8.21 kcal/mol |
| CTCAAGAAATTGAG (((((....))))) | 33.8 °C | -12.8 kcal/mol |
| CTCATGAAAATGAG (((((....))))) | 44.8 °C | -21.3 kcal/mol |
| CTCCAGAAATGGAG (((((....))))) | 44.9 °C | -18.9 kcal/mol |
| CTGCAGAAATGCAG (((((....))))) | 53.4 °C | -21 kcal/mol |
| CTGCTGAAAAGCAG (((((....))))) | 58.9 °C | -22.2 kcal/mol |
| CTGGAGAAATCCAG (((((....))))) | 43.6 °C | -27.1 kcal/mol |
| CTGGGGAAACCCAG (((((....))))) | 53.5 °C | -25.4 kcal/mol |
| CTGTCGAAAGACAG (((((....))))) | 67.5 °C | -21.3 kcal/mol |
| CTTCTGAAAAGAAG (((((....))))) | 43.3 °C | -14.7 kcal/mol |
| CTTGCGAAAGCAAG (((((....))))) | 58.8 °C | -16.9 kcal/mol |
| GAAAAACCGAAAGGTTTC (((..(((....)))))) | 34.8 °C | -12.4 kcal/mol |
| GAAAAACGAAAGTTGTTC (((.(((....))).))) | 33.6 °C | -19.6 kcal/mol |
| GAAAACCGAAAGGTATTC (((.(((....))).))) | 37.5 °C | -23.5 kcal/mol |
| GAAAACGAAAGTTCGTTC ((((((....)))..))) | 25.1 °C | -10.8 kcal/mol |
| GAAAACGAAAGTTTTC ((((((....)))))) | 55 °C | -37.9 kcal/mol |
| GAAAACGAAAGTTTTTC ((((((....))).))) | 42.1 °C | -17.8 kcal/mol |
| GAAAAGACGAAAGTCTTC (((..(((....)))))) | 35.6 °C | -11.8 kcal/mol |
| GAAAAGCGAAAGCTATTC (((.(((....))).))) | 36.4 °C | -19.5 kcal/mol |
| GAAAAGCGAAAGCTTTC (((.(((....)))))) | 43.5 °C | -14.2 kcal/mol |
| GAAACCGAAAGGTAATTC ((((((....)))..))) | 27.9 °C | -9.6 kcal/mol |
| GAAACCGAAAGGTTATTC ((((((....)))..))) | 29.6 °C | -12.4 kcal/mol |
| GAAACGCGAAAGCGATTC (((.(((....))).))) | 50.8 °C | -28.3 kcal/mol |

| Sequence | Tm [1] | folding enthalpy [2] |
| --- | --- | --- |
| GAAACGGGAAACCGTTCC (.(((((....))))).) | 39.4 °C | -14.6 kcal/mol |
| GAAACTGGAAACAGTTCC (.(((((....))))).) | 35.2 °C | -19.3 kcal/mol |
| GAAACTGGAAACGGTTTC (((((.(....).))))) | 44.5 °C | -34.5 kcal/mol |
| GAAAGCGAAAGCTATTC ((((((....))).))) | 30.4 °C | -12 kcal/mol |
| GAAAGCGAAAGCTGATTC ((((((....)))..))) | 42 °C | -19.2 kcal/mol |
| GAAAGCGAAAGCTTTTC ((((((....))).))) | 47.1 °C | -12.9 kcal/mol |
| GAAAGGGGAAACTCTTTC (((((.(....).))))) | 36.3 °C | -25 kcal/mol |
| GAAATACGAAAGTAGTTC (((.(((....))).))) | 42.1 °C | -26.7 kcal/mol |
| GAAATCCGAAAGGAGTTC (((.(((....))).))) | 49.4 °C | -31.9 kcal/mol |
| GAAATGCGAAAGCAGTTC (((.(((....))).))) | 52.4 °C | -33.5 kcal/mol |
| GAAATGGAAACATTTC ((((((....)))))) | 46.7 °C | -30.2 kcal/mol |
| GAAATGGGAAACCGTTTC ((((.((....)).)))) | 43.6 °C | -33.4 kcal/mol |
| GAAATTGCGAAAGCATTC (((..(((....)))))) | 23.4 °C | -6.33 kcal/mol |
| GAAATTGGAAACAGTTTC ((((.((....)).)))) | 34.2 °C | -26.4 kcal/mol |
| GAACACCGAAAGGTCTTC (((.(((....))).))) | 35.2 °C | -15.2 kcal/mol |
| GAACACCGAAAGGTTTC (((.(((....)))))) | 37.4 °C | -20.5 kcal/mol |
| GAACACCGAAAGGTTTTC (((.(((....))).))) | 38 °C | -25.1 kcal/mol |
| GAACACGAAAGTGCTTC ((((((....))).))) | 41.9 °C | -20.2 kcal/mol |
| GAACAGAAATGTTC (((((....))))) | 41.4 °C | -18.1 kcal/mol |
| GAACAGACGAAAGTCTTC (((..(((....)))))) | 25.6 °C | -9.42 kcal/mol |
| GAACAGCGAAAGCTCTTC (((.(((....))).))) | 34.3 °C | -14.5 kcal/mol |
| GAACAGCGAAAGCTTTC (((.(((....)))))) | 33.6 °C | -12.4 kcal/mol |
| GAACAGCGAAAGCTTTTC (((.(((....))).))) | 37.8 °C | -19.9 kcal/mol |

From the array DNA melting data of Ke et al. (doi:10.1101/2024.01.08.574731)
